Here are results for 16 compounds from ChEMBL document CHEMBL1122590, “Dibenz[b,e]oxepinalkanoic acids as nonsteroidal antiinflammatory agents. 4. Synthesis and evaluation of 4-(4,10-dihydro-10-oxothieno[3,2-c] [1]benzoxepin-8-yl)butanol and -butyric acid and related derivatives” (1984).

Assay [1] deals with Rattus norvegicus. The assay can be described thus: Ability to inhibit Carrageenan-induced paw edema in rat administered per orally. Format: functional. Conditions: for ED50: po. The gist of the method:
(§1)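 Male Wistar rats, 130-200 g, groups of 7-10, fasted overnight with water available. Oral dosing in 10 mL/kg of aqueous Tween 80 suspension (oils in emulphor/alcohol/water 1:1:8) at 1, 2 and/or 4 h before subplantar injection of 0.1 mL of 1% carrageenan into left hind paw. Paw volume by mercury displacement at 0 and 3 h; % edema inhibition vs vehicle; ED50 by linear regression from at least three doses.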
(In general: In the carrageenan paw model, swelling and tenderness develop within hours.)

Assay [2] deals with Mus musculus. The assay can be described thus: Ability to inhibit phenylquinone induced writhing in mouse at dose 25 mg/Kg administered per orally. Particulars: po. Background: In writhing tests, fewer writhes than in controls are read as antinociception.
In assay [3] the test system is Rattus norvegicus. The assay can be described thus: Ability to inhibit Carrageenan-induced paw edema in rat at dose 20 mg/Kg administered per orally. Conditions: po. The format is functional. The gist of the method: as §1
The subject of assay [4] is Mus musculus. The assay can be described thus: Ability to inhibit phenylquinone induced writhing in mouse administered per orally. Particulars: po.
Assay [5] concerns Rattus norvegicus. The assay can be described thus: Ability to inhibit Carrageenan-induced paw edema in rat at a dose of 20 mg/kg administered per orally. The format is functional. Conditions: route oral. The gist of the method:
as §1

The subject of assay [6] is Rattus norvegicus. The assay can be described thus: Ability to inhibit gastric irritation in rat administered per orally. Format: functional. Conditions: Stomach, po. In a few lines: (§2)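 Groups of 10 male Wistar rats, 150-175 g, fasted 48 h with water available, dosed orally (10 mL/kg vehicle as Tween 80 suspension or emulphor/alcohol/water). Time course: sacrifice at 3, 5 and 7 h. Stomachs and intestines examined; any erosion, ulcer or perforation scored ulcerogenic. Four doses at peak time; ED50 = dose giving irritation in 50% of animals, by linear regression.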

In assay [7] the test system is Rattus norvegicus. The assay can be described thus: Ability to inhibit Carrageenan-induced paw edema in rat administered perorally. Format: functional. Conditions: po. The gist of the method: as §1
In assay [8] the test system is Mus musculus. The assay can be described thus: Ability to inhibit phenylquinone induced writhing in mouse administered perorally. Conditions: po.
For assay [9], the system named is Mus musculus. The assay can be described thus: Ability to inhibit phenylquinone induced writhing, in mouse at dose 25 mg/Kg administered per orally. Particulars: po.
Assay [10] deals with Rattus norvegicus. The assay can be described thus: Ability to inhibit gastric irritation in rat at dose 400 mg/Kg administered per orally. Particulars: Stomach, po. Format: functional. In a few lines: as §2
Assay [11] deals with Rattus norvegicus. The assay can be described thus: Ability to inhibit gastric irritation in rat administered perorally. The format is functional. Particulars: Stomach, po. The gist of the method: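 Male Wistar rats, 150-175 g, groups of 10, fasted 48 h (water ad libitum), dosed orally (10 mL/kg) as aqueous Tween 80 suspension or emulphor/alcohol/water (1:1:8) for oils; controls got vehicle. Time response: sacrificed at 3, 5 and 7 h. Dose-response at peak time with four doses. Stomach and intestine lesions (erosion, ulcer, perforation) scored. ED50 is the dose irritating 50% of rats, by linear regression; otherwise % at stated dose.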

Usually Inhibition stands for the percentage by which the read-out fell short of the control. By inhibition in vivo is commonly meant the drop in the measured response relative to a control, in per cent. A lower inhibition in vivo goes with a weak effect. In turn, `O=C(O)CCCc1ccc2c(c1)C(=O)c1sccc1CO2` had an Inhibition in assay [1] of 38%. The same compound displayed an inhibition in vivo at 25 mg/kg in [2] of 94%.

For orientation: ED50 means the dose at which the effect has come halfway, by size or by number of responders. Lower therefore signals an effect at a small dose. As for `O=C1c2cc(CCO)ccc2OCc2ccsc21`, in assay [3], the inhibition in vivo at 20 mg/kg was determined as 62%. The 50% effective dose (ED50) in assay [4] amounted to 19.7 mg/kg.

On to `COC(=O)CCCc1ccc2c(c1)C(=O)c1sccc1CO2`, for which the 50% effect level in assay [4] (ED50) was put at a dose of 10.8 mg/kg.

`COC(=O)COC(=O)Cc1ccc2c(c1)C(=O)c1sccc1CO2`: the inhibition in vivo at 20 mg/kg in [5] is 43%. The compound further showed an ED50 in assay [4] of 1.5 mg/kg.

For the compound `CCOC(=O)CCCc1ccc2c(c1)C(=O)c1sccc1CO2`, in assay [5], the inhibition in vivo at 20 mg/kg came to 40%. In addition, in [4], the 50% effective dose (ED50) was 8.2 mg/kg.

In assay [3], `CC(=O)OCCCCc1ccc2c(c1)C(=O)c1sccc1CO2` had an inhibition in vivo at 20 mg/kg of 38%. In assay [4], this compound yielded an ED50 of 5.8 mg/kg.

Consider `CC1(C)COC(Cc2ccc3c(c2)C(=O)c2sccc2CO3)=N1`, for which, in assay [3], the inhibition in vivo at 20 mg/kg was 49%. For the same compound, the ED50 in [4] was found to be 7.2 mg/kg.

On to `O=C(O)Cc1ccc2c(c1)C(=O)c1sccc1CO2`, for which the ED50 in assay [1] was 3.4 mg/kg; in assay [6] it was 33.7 mg/kg; in assay [4], 3.1 mg/kg.

In the case of `O=C1c2cc(CCCCOC(=O)C(F)(F)F)ccc2OCc2ccsc21`, the ED50 is 16.5 mg/kg in [7] and 9.1 mg/kg in assay [8].

In assay [5], `CC(C)OC(=O)CCCc1ccc2c(c1)C(=O)c1sccc1CO2` displayed an inhibition in vivo at 20 mg/kg of 44%. This compound also displayed an ED50 in assay [4] of 8.5 mg/kg.

With `CC(=O)OCCc1ccc2c(c1)C(=O)c1sccc1CO2`, the ED50 in [1] came to 11.4 mg/kg; in assay [6], 175 mg/kg. The inhibition in vivo at 25 mg/kg in [9] is 52%.

In turn, `CCC(=O)OCCc1ccc2c(c1)C(=O)c1sccc1CO2` registered an inhibition in vivo at 20 mg/kg in assay [3] of 35%. In addition, testing at 25 mg/kg in assay [9] gave an inhibition in vivo of 22%.

In [3], `CC(C)(CO)NC(=O)Cc1ccc2c(c1)C(=O)c1sccc1CO2` returned an inhibition in vivo at 20 mg/kg of 21%. The same compound had an inhibition in vivo at 25 mg/kg in assay [9] of 19%.

In the case of `O=C1c2cc(CCCCO)ccc2OCc2ccsc21`, the ED50 in [1] was 8.6 mg/kg; in [4], 7.4 mg/kg. The compound also showed an inhibition in vivo at 400 mg/kg in assay [10] of 40%.

For `CC(C)(C)OC(=O)CCCc1ccc2c(c1)C(=O)c1sccc1CO2`, in [5], the inhibition in vivo at 20 mg/kg stood at 49%. Further, the inhibition in vivo at 25 mg/kg in assay [9] was found to be 93%.

`COc1ccc2c(c1)c(CC(=O)O)c(C)n2C(=O)c1ccc(Cl)cc1` [INDOMETHACIN]: the ED50 in assay [7] was found to be 4.4 mg/kg; in assay [11], 1.8 mg/kg; in assay [8] it was 0.7 mg/kg.
